Screening data: PubChem BioAssay, Columbia University Molecular Screening Center
INS promoter act: TRM-6 insulin promoter activation; activation, % at 2 µM; TRM-6 cells (human fetal islet line), insulin promoter eGFP reporter, imaging; plate-scaled: unstimulated 0, stimulated control 100; AID 1296; 0.81% of 130,000 active;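 active = activation at 2 µM above a set limit, confirmed on inspection of the cell images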;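 also: share of cells whose green reporter signal exceeds an intensity cutoff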
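System – TRM-6 insulin promoter–eGFP reporter cells · Probe or stimulus – 0.75 µM tamoxifen as reporter inducer · Dosing – single-point 2 µM compound dose · Incubation – tamoxifen pre-incubation 15 h overnight, then compound exposure 48 h at 37 °C · Measured by – fixed-cell fluorescence microscopy, eGFP plus Hoechst · Evaluation – percent GFP-positive cells normalized to per-plate controls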
Numbers stand for hits; i = inactive; [ ] = remark or other dose. The sample as a whole holds a higher share of hits than the screen did.

SMILES | INS promoter act
NC(=O)CSc1nnc(COc2ccccc2)n1CCc1ccccc1 | i
CCOC(=O)c1ccc(NC(=O)c2ccccc2C)cc1 | i
CC(C)(C)c1cc(NC(=O)CCSc2nnc3ccccn23)cc(C(C)(C)C)c1 | i
COc1ccc(C(=O)NCCN2CCOCC2)cc1OC | i
O=c1oc2ccccc2cc1-c1ccc(O)cc1O | i
CNS(=O)(=O)c1cc(OC)ccc1OC | i
CCCCCCCCC(=O)NNC(=O)c1c(O)c2ccccc2n(CCC)c1=O | i
Cc1ccc2sc(C)[n+](CCC(C)S(=O)(=O)[O-])c2c1 (configuration not stated) | i
Cc1cc(C(F)(F)F)nc(SCC(=O)NC2CC3CCC2C3)n1 (configuration not stated) | 431
CCOC(=O)c1c(-c2ccncc2)csc1N | 460
O=C(NNC(=O)C12CC3CC(CC(C3)C1)C2)[C@@H]1C[C@H]1c1ccccc1 | i
O=C(COC(=O)c1ccc(F)cc1F)NC1CC1 | i
COc1cc(/C=N/NC(=O)c2cccc([N+](=O)[O-])c2)ccc1OCc1ccccc1 | i
CCN1CCCC1CNS(=O)(=O)c1ccc(C(=O)Nc2ccccc2)cc1 (configuration not stated) | 500.0
Cc1c(C)c2ccc(OS(C)(=O)=O)c(C)c2oc1=O | i
Cc1cc(C(=O)C(=O)O)c(C)n1-c1ccc(Cl)c(Cl)c1 | i
CN(C)S(=O)(=O)c1ccc(NC(=O)CN2CCCc3ccccc32)cc1 | 383
Cc1sccc1C1C(C#N)=C(N)SC(N)=C1C#N | i
O=[N+]([O-])c1ccc(N/N=C2\CC3CC=CC23)cc1 (configuration not stated) | i
CC1CCN(C(=S)c2cn(Cc3cccc(F)c3)c3ccccc23)CC1 | i
Cc1cccc(NC(=O)CN2C(=O)N/C(=C/c3ccc(C)o3)C2=O)c1 | i
CC(C)(C)OC(=O)N[C@@H](Cc1ccccc1)c1nnc(SCC(=O)c2ccc(Cl)cc2)o1 | 506.7
Cc1ccccc1CN(c1ccc(C(=O)Nc2ccccc2C(=O)NCc2ccco2)cc1)S(C)(=O)=O | i
Cc1ccc(S(=O)(=O)Nc2ccc(N(C)C)cc2)cc1 | i
CC(=O)Nc1ccc(C(=O)Nc2ccc(S(=O)(=O)NCC3CCCO3)cc2)cc1 (configuration not stated) | i
SMILES | INS promoter act
Cc1c(OCC(=O)OC(C)C)ccc2c3c(c(=O)oc12)CCC3 | i
COc1ccc(NS(=O)(=O)c2cccc(-c3nnc(-c4ccccc4)o3)c2)cc1 | i
O=C(CCNC(=O)c1ccco1)Nc1ccccc1N1CCOCC1 | i
CCCn1nnnc1SCC(=O)N(C(C)C)C(C)C | i
C=CC[C@H]1CC(Cc2ccccc2)=C[C@H](CC=C)N1 | i
O=C(c1cc(-c2ccccc2)on1)N1CCN(Cc2ccc3c(c2)OCO3)CC1 | i
COC(=O)C1=CC(C(=O)c2cccs2)=NN(c2ccc(OC)cc2)C1C(=O)OC (configuration not stated) | i
O=C(c1cnn2c(C(F)F)cc(-c3ccccc3)nc12)N1CCN2CCCC2C1 (configuration not stated) | i
O=C1c2cccc3c(N4CCCCC4)ccc(c23)C(=O)N1c1ccc(Cl)cn1 | i
CC(C)(C)NC(=O)C(c1ccccn1)N(C(=O)C1CSC(=O)C1)c1ccccc1F (configuration not stated) | i
COc1ccc(NC(=O)CSc2nnnn2C)cc1 | i
Cc1noc(C)c1CCC(=O)N1CCCC(CCC(=O)NCc2ccccc2F)C1 (configuration not stated) | i
COc1cc(/C=N/NC(=O)c2cccc([N+](=O)[O-])c2)ccc1OC(=O)c1ccco1 | i
O=C1CC(C(=O)Nc2cccc(F)c2)n2ncnc2N1 (configuration not stated) | i
CCOC(=O)N(NC(=O)C(O)(C(C)C)C(C)C)c1ccccc1 | 112
COc1cc(C(C)=O)ccc1COc1ccc(C(=O)OC(C)C(=O)NC(N)=O)cc1OC (configuration not stated) | i
COCCn1c(SCc2nc3ccccc3s2)nc2ccccc21 | i
CNC(=O)/C(C#N)=C\c1ccc(CNS(=O)(=O)c2ccccc2)o1 | i
Cc1ccc(-c2nnc(Sc3nc4ccccc4o3)c3ccccc23)cc1 | 590
CCOC(=O)C1CCN(C(=O)C2CCCCC2)CC1 | 562
Cc1ccccc1C(=O)O/N=C(\N)c1ccncc1 | 508
Cc1cccc(NC(=O)Cn2nnc3ccccc32)c1 | i
CCOc1cc(S(=O)(=O)Nc2ccccn2)ccc1F | 464
Cc1ccccc1NC(=S)N(CCc1c(C)[nH]c2ccc(F)cc12)Cc1cccnc1 | i
O=C(Nc1c2c(nc3ccccc13)CCCC2)c1cccc([N+](=O)[O-])c1 | 380
SMILES | INS promoter act
COC(=O)c1[nH]c2ccc(C)cc2c1NC(=O)Nc1ccccc1OC | i
Cc1cccc(N(NC(=O)C(C)(C)O)C(=O)c2ccccc2)c1 | i
CCOC(=O)N1CCN(Cc2c(F)cccc2F)CC1 | i
Cc1cc2ncc(C(=O)Nc3ccsc3C(=O)O)c(C)n2n1 | i
Cc1c(NC(=O)C(C)OC(=O)c2ccc([N+](=O)[O-])s2)c(=O)n(-c2ccccc2)n1C (configuration not stated) | i
CCOC(=O)N1CCC(NC(=O)Cc2ccc(-n3c(=O)[nH]c4ccccc4c3=O)cc2)CC1 | 500
O=C(N1CCOCC1)N1CCN(C(=O)N(c2ccccc2)c2ccccc2)CC1 | i
Cc1nnc(NC(=O)CSc2nnc(C)n2Cc2ccccc2)s1 | i
Cc1cccc(-n2ncc3c(N4CCOCC4)ncnc32)c1 | i
O=C(CCSCCC(=O)Nc1ccccc1F)Nc1ccccc1F | i
COC(CNC(=O)c1c[nH]c2ccc(S(=O)(=O)N3CCC4(CC3)OCCO4)cc2c1=O)OC | 400
COc1cc(OC)c(CNC2CCCCCC2)cc1Br | i
CCn1c(Cc2ccccc2)nnc1SCC(=O)Nc1ccc(OC)cc1 | i
O=C(O)CC12CC3CC(C1)CC(n1cncn1)(C3)C2 | i
Cc1nn2c(-c3ccccc3)nnc2c2ccccc12 | 450
Cc1nnc(NC(=O)c2sc3nc(-c4cccs4)cc(C(F)(F)F)c3c2N)s1 | 106.8[may fluoresce]
Cc1ccsc1/C=N/N1CCN(C2c3ccccc3-c3ccccc32)CC1 | i
CCN(CC)c1ccc(NC(=O)/C=C\c2ccccc2Cl)cc1 | i
O=C(c1cnccn1)N(c1ccccc1)C1(C(=O)NC2CCCC2)CCCCC1 | 100
O=C(c1c[nH]c2ccc(S(=O)(=O)N3CCC4(CC3)OCCO4)cc2c1=O)N1CCOCC1 | i
CCCCc1ccc(NC(=S)NCCc2ccc(F)cc2)cc1 | i
Cc1ccc(C2=NN(CC(=O)NCc3ccccn3)C(=O)CC2)cc1 | i
COc1ccccc1Nc1nnc(C)c(=O)[nH]1 | i
CCn1c(Cc2ccc(OC)cc2)nnc1SCC(=O)Nc1cccc(C(=O)OC)c1 | 442.9
CN(C)c1ccc(/C=C/C(O)=C2/C(=O)N(C)C3(C)CC2c2ccccc2O3)cc1 (configuration not stated) | i
Cc1ccc(-c2nnc(SCc3ccc(C#N)cc3)n2Cc2ccco2)cc1 | i
Cc1ccc(S(=O)(=O)Nc2cc(C(C)C)c(O)cc2C)cc1 | i
CN(C)S(=O)(=O)c1ccc(Cl)c(NC(=O)c2ccncc2)c1 | i
CCOC(=O)C1CCCN(C(=O)c2cccs2)C1 (configuration not stated) | i
